Square brackets hold non-standard residues; d marks the D form. Peptide text beside a SMILES is read from it. Trx = NC[C@H]1CC[C@H](C(=O)O)CC1; 4Amb = NCc1ccc(C(=O)O)cc1; 3Abz = Nc1cccc(C(=O)O)c1; 4Abz = Nc1ccc(C(=O)O)cc1; 2Abz = Nc1ccccc1C(=O)O; Ahx = NCCCCCC(=O)O
Columns and labels:
KiSS-1 receptor [1] = biological target: T1, KiSS-1 receptor (Homo sapiens, UniProt Q969F8); experiment: Agonist activity at GPR54 expressed in CHO cells assessed as intracellular calcium mobilization; format: functional, cell-based
T1 sequence (Q969F8 whole entry): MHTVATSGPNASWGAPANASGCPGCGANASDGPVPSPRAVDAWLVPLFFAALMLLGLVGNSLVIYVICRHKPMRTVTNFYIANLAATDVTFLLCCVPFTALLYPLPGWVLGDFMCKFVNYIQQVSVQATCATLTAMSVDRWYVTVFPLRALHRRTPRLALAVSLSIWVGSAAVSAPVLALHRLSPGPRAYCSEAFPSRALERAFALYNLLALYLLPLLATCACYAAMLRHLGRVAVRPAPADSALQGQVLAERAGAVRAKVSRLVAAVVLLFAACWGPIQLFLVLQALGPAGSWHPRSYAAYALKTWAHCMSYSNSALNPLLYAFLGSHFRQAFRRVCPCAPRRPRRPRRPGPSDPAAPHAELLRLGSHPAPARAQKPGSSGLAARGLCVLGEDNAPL

KiSS-1 receptor [2] = biological target: T1, KiSS-1 receptor; experiment: Agonist activity at GPR54 expressed in CHO cells assessed as intracellular calcium mobilization at 10 nM relative to KP-10; format: functional, cell-based
Procedure, shortened: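 FLIPR Fluo3 Ca2+ mobilization in CHO/dhfr cells stably expressing GPR54, read over 40 s. Peptide tested at 10 nM (n = 3). Maximum signal expressed as a percentage of the maximum induced by 1 µM KP-10 (n = 3).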

KiSS-1 receptor [3] = biological target: T1, KiSS-1 receptor; experiment: Ratio of EC50 of drug for GPR54 to EC50 of KP-10 for GPR54; format: functional
Procedure, shortened: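 Q calculated as EC50(compound)/EC50(KP-10), with KP-10 run as control on each FLIPR Ca2+ plate (GPR54/CHO cells) to correct for plate-to-plate variation.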

SMILES	EC50 (KiSS-1 receptor [1])	Activity (KiSS-1 receptor [2])	Ratio EC50 (KiSS-1 receptor [3])
CC(=O)NCc1ccc(C(=O)N[C@@H](Cc2ccccc2)C(=O)NCC(=O)N[C@@H](CC(C)C)C(=O)N[C@@H](CCCNC(=N)N)C(=O)N[C@@H](Cc2c[nH]c3ccccc23)C(N)=O)cc1 (Ac-[4Amb]FGLRW-NH2)		101%	
CC(C)C[C@H](NC(=O)CNC(=O)[C@H](Cc1ccccc1)NC(=O)CCCCCN)C(=O)N[C@@H](CCCNC(=N)N)C(=O)N[C@@H](Cc1c[nH]c2ccccc12)C(N)=O (H-[Ahx]FGLRW-NH2)		1.6%	
CC(C)C[C@H](NC(=O)CNC(=O)[C@H](Cc1ccccc1)NC(=O)c1ccccc1O)C(=O)N[C@@H](CCCNC(=N)N)C(=O)N[C@@H](Cc1c[nH]c2ccccc12)C(N)=O		90.1%	6.6
CC(C)C[C@H](NC(=O)CNC(=O)[C@H](Cc1ccccc1)NC(=O)c1ccc(CO)cc1)C(=O)N[C@@H](CCCNC(=N)N)C(=O)N[C@@H](Cc1c[nH]c2ccccc12)C(N)=O		95.4%	4.7
CC(C)C[C@H](NC(=O)CNC(=O)[C@H](Cc1ccccc1)NC(=O)c1ccc([N+](=O)[O-])cc1)C(=O)N[C@@H](CCCNC(=N)N)C(=O)N[C@@H](Cc1c[nH]c2ccccc12)C(N)=O	1 nM	94.3%	1.5
CC(C)C[C@H](NC(=O)CNC(=O)[C@H](Cc1ccccc1)NC(=O)c1ccc(CN(Cc2ccccn2)Cc2ccccn2)cc1)C(=O)N[C@@H](CCCNC(=N)N)C(=O)N[C@@H](Cc1c[nH]c2ccccc12)C(N)=O		88.9%	
CC(C)C[C@H](NC(=O)CNC(=O)[C@H](Cc1ccccc1)NC(=O)c1ccc(CN(Cc2ccccc2)Cc2ccccc2)cc1)C(=O)N[C@@H](CCCNC(=N)N)C(=O)N[C@@H](Cc1c[nH]c2ccccc12)C(N)=O		9.3%	
CC(C)C[C@H](NC(=O)CNC(=O)[C@H](Cc1ccccc1)NC(=O)c1ccc(CNC(=N)N)cc1)C(=O)N[C@@H](CCCNC(=N)N)C(=O)N[C@@H](Cc1c[nH]c2ccccc12)C(N)=O		93.7%	
CC(C)C[C@H](NC(=O)CNC(=O)[C@H](Cc1ccccc1)NC(=O)c1ccc(Cl)cc1)C(=O)N[C@@H](CCCNC(=N)N)C(=O)N[C@@H](Cc1c[nH]c2ccccc12)C(N)=O		91.8%	
CC(C)C[C@H](NC(=O)CNC(=O)[C@H](Cc1ccccc1)NC(=O)c1ccc(CNCc2ccccn2)cc1)C(=O)N[C@@H](CCCNC(=N)N)C(=O)N[C@@H](Cc1c[nH]c2ccccc12)C(N)=O	2.7 nM	89.3%	4.5
CC(C)C[C@H](NC(=O)CNC(=O)[C@H](Cc1ccccc1)NC(=O)c1ccc(CN)cc1)C(=O)N[C@@H](CCCNC(=N)N)C(=O)N[C@@H](Cc1c[nH]c2ccccc12)C(N)=O (H-[4Amb]FGLRW-NH2)	3.1 nM	96.5%	3.4
CC(C)C[C@H](NC(=O)CNC(=O)[C@H](Cc1ccccc1)NC(=O)c1ccncc1)C(=O)N[C@@H](CCCNC(=N)N)C(=O)N[C@@H](Cc1c[nH]c2ccccc12)C(N)=O	1.7 nM	102%	2.4
CC(C)C[C@H](NC(=O)CNC(=O)[C@H](Cc1ccccc1)NC(=O)c1ccc(CNCc2ccccc2)cc1)C(=O)N[C@@H](CCCNC(=N)N)C(=O)N[C@@H](Cc1c[nH]c2ccccc12)C(N)=O	3.3 nM	86.5%	5.6
CC(C)C[C@H](NC(=O)CNC(=O)[C@H](Cc1ccccc1)NC(=O)c1ccc(NC(=N)N)cc1)C(=O)N[C@@H](CCCNC(=N)N)C(=O)N[C@@H](Cc1c[nH]c2ccccc12)C(N)=O	1.7 nM	91.2%	2.9
CC(C)C[C@H](NC(=O)CNC(=O)[C@H](Cc1ccccc1)NC(=O)c1ccc(O)cc1)C(=O)N[C@@H](CCCNC(=N)N)C(=O)N[C@@H](Cc1c[nH]c2ccccc12)C(N)=O		94.6%	
COc1ccc(C(=O)N[C@@H](Cc2ccccc2)C(=O)NCC(=O)N[C@@H](CC(C)C)C(=O)N[C@@H](CCCNC(=N)N)C(=O)N[C@@H](Cc2c[nH]c3ccccc23)C(N)=O)cc1	1.2 nM	104%	1.6
CC(C)C[C@H](NC(=O)CNC(=O)[C@H](Cc1ccccc1)NC(=O)[C@H]1CC[C@H](CN)CC1)C(=O)N[C@@H](CCCNC(=N)N)C(=O)N[C@@H](Cc1c[nH]c2ccccc12)C(N)=O (H-[Trx]FGLRW-NH2)		9.9%	
CC(C)C[C@H](NC(=O)CNC(=O)[C@H](Cc1ccccc1)NC(=O)c1c(F)c(F)c(F)c(F)c1F)C(=O)N[C@@H](CCCNC(=N)N)C(=O)N[C@@H](Cc1c[nH]c2ccccc12)C(N)=O	> 100 nM	0.6%	
CC(C)C[C@H](NC(=O)CNC(=O)[C@H](Cc1ccccc1)NC(=O)c1cc(O)c(O)c(O)c1)C(=O)N[C@@H](CCCNC(=N)N)C(=O)N[C@@H](Cc1c[nH]c2ccccc12)C(N)=O		1%	
CC(C)C[C@H](NC(=O)CNC(=O)[C@H](Cc1ccccc1)NC(=O)c1ccccc1OC(=O)c1ccccc1O)C(=O)N[C@@H](CCCNC(=N)N)C(=O)N[C@@H](Cc1c[nH]c2ccccc12)C(N)=O	3 nM	92.1%	4

Now from value to compound:

EC50 (KiSS-1 receptor [1])	Activity (KiSS-1 receptor [2])	Ratio EC50 (KiSS-1 receptor [3])	SMILES
0.8 nM			CC(C)C[C@H](NC(=O)CNC(=O)[C@H](Cc1ccccc1)NC(=O)c1ccccn1)C(=O)N[C@@H](CCCN=C(N)N)C(=O)N[C@@H](Cc1c[nH]c2ccccc12)C(N)=O
5 nM			CC(C)C[C@H](NC(=O)CNC(=O)[C@H](Cc1ccccc1)NC(=O)c1ccccc1O)C(=O)N[C@@H](CCCN=C(N)N)C(=O)N[C@@H](Cc1c[nH]c2ccccc12)C(N)=O
3 nM	93.5%	4.1	CC(C)C[C@H](NC(=O)CNC(=O)[C@H](Cc1ccccc1)NC(=O)c1cccnc1)C(=O)N[C@@H](CCCNC(=N)N)C(=O)N[C@@H](Cc1c[nH]c2ccccc12)C(N)=O
3.1 nM	94%	2.8	CC(C)C[C@H](NC(=O)CNC(=O)[C@H](Cc1ccccc1)NC(=O)c1ccccc1N)C(=O)N[C@@H](CCCNC(=N)N)C(=O)N[C@@H](Cc1c[nH]c2ccccc12)C(N)=O (H-[2Abz]FGLRW-NH2)
	88.4%		CC(C)C[C@H](NC(=O)CNC(=O)[C@H](Cc1ccccc1)NC(=O)c1c[nH]cn1)C(=O)N[C@@H](CCCNC(=N)N)C(=O)N[C@@H](Cc1c[nH]c2ccccc12)C(N)=O
	90.4%		CC(C)C[C@H](NC(=O)CNC(=O)[C@H](Cc1ccccc1)NC(=O)c1ccc(N)cc1)C(=O)N[C@@H](CCCNC(=N)N)C(=O)N[C@@H](Cc1c[nH]c2ccccc12)C(N)=O (H-[4Abz]FGLRW-NH2)
1.2 nM	99.7%	1.6	CC(C)C[C@H](NC(=O)CNC(=O)[C@H](Cc1ccccc1)NC(=O)c1cccc(O)c1)C(=O)N[C@@H](CCCNC(=N)N)C(=O)N[C@@H](Cc1c[nH]c2ccccc12)C(N)=O
2 nM			CC(C)C[C@H](NC(=O)CNC(=O)[C@H](Cc1ccccc1)NC(=O)c1ccc[nH]1)C(=O)N[C@@H](CCCN=C(N)N)C(=O)N[C@@H](Cc1c[nH]c2ccccc12)C(N)=O
3 nM			CC(C)C[C@H](NC(=O)CNC(=O)[C@H](Cc1ccccc1)NC(=O)c1ccc(CO)cc1)C(=O)N[C@@H](CCCN=C(N)N)C(=O)N[C@@H](Cc1c[nH]c2ccccc12)C(N)=O
> 100 nM			CC(C)C[C@H](NC(=O)CNC(=O)[C@H](Cc1ccccc1)NC(=O)c1cc(O)c(O)c(O)c1)C(=O)N[C@@H](CCCN=C(N)N)C(=O)N[C@@H](Cc1c[nH]c2ccccc12)C(N)=O
4.7 nM	88.5%	4.2	CC(C)C[C@H](NC(=O)CNC(=O)[C@H](Cc1ccccc1)NC(=O)c1cccc(N)c1)C(=O)N[C@@H](CCCNC(=N)N)C(=O)N[C@@H](Cc1c[nH]c2ccccc12)C(N)=O (H-[3Abz]FGLRW-NH2)
	95.6%		CC(C)C[C@H](NC(=O)CNC(=O)[C@H](Cc1ccccc1)NC(=O)c1ccc(F)cc1)C(=O)N[C@@H](CCCNC(=N)N)C(=O)N[C@@H](Cc1c[nH]c2ccccc12)C(N)=O
	95.8%	1.7	CC(C)C[C@H](NC(=O)CNC(=O)[C@H](Cc1ccccc1)NC(=O)c1ccc[nH]1)C(=O)N[C@@H](CCCNC(=N)N)C(=O)N[C@@H](Cc1c[nH]c2ccccc12)C(N)=O

Reference: ChEMBL document CHEMBL1145440, “SAR and QSAR studies on the N-terminally acylated pentapeptide agonists for GPR54” (J Med Chem, 2007)
